Laboratory results taken from PubChem BioAssay AID617 (SRMLSC, 2007).

tested on: E. coli BW25113 ΔtolC growth inhibition, OD615; assay: E. coli ΔtolC antibacterial growth inhibition – strain BW25113 ΔtolC::kan, dose response (AID 617)
Summary of the method: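 Test system: E. coli BW25113 ΔtolC::kan bacteria | Amount: 1:1000 diluted subculture inoculum | Medium: LB plus kanamycin | Timing: 20 h exposure at 37 °C | Signal: Absorbance at 615 nm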

With `CCC1(C)Cc2ccccc2-c2nc3n(c(=O)c21)CCCCC3` (stereo unspecified) as the molecule, how does the IC50 read?
Its IC50 is 15.8 µM.

How did the IC50 turn out when `CCC(=NCc1ccc2c(c1)OCO2)c1c(O)n(C2CCCCC2)c(=O)[nH]c1=O` was run?
The IC50 was 12 µM.

With `Cc1cc(OCCCC(=O)N2CCCCC2)cc(C)c1Cl` as the molecule, how does the IC50 read?
Its IC50 is 28.2 µM.

`CC(C)(C)n1nnnc1C(c1cccs1)N1CCCc2ccccc21` (stereo unspecified) was tested. Which IC50 did it give?
The IC50 was 13.6 µM.

With `CN(C)C1(c2nnnn2CCOC(=O)Nc2ccc(Cl)cc2)CCCCC1` as the molecule, how does the IC50 read?
Its IC50 is 8.24 µM.

Which IC50 does the source give for `O=C1Nc2ccccc2C12OCC(COc1ccc(Cl)cc1)O2` (stereo unspecified) here?
Its IC50 is 17.4 µM.

`Cc1cccc(-c2cc3nc4c(c(N5CCOCC5)n3n2)CCCC4)c1` was tested. Which IC50 did it give?
The IC50 was 16 µM.

`CC(=O)Nc1nc2ccccc2n1Cc1ccccc1C` was tested. Which IC50 did it give?
The IC50 was 18.1 µM.

With `CCc1c(O)nc(SCc2ccccc2)n(C(C)CC)c1=O` (stereo unspecified) as the molecule, how does the IC50 read?
Its IC50 is 4.28 µM.

With `COc1cc2cc(C(c3nnnn3C3CCCCC3)N(C)C3CCCCC3)c(=O)[nH]c2cc1OC` (stereo unspecified) as the molecule, how does the IC50 read?
Its IC50 is 9.71 µM.

For `CCCCCCn1c(N2CCN(c3ccccc3)CC2)nc2c1c(=O)n(C)c(=O)n2C`, which IC50 is on record?
The IC50 was 10.1 µM.

With `CC1(C)Cc2c(sc3c2c(=N)n(Cc2ccco2)c(=O)n3Cc2ccc(Cl)cc2)CO1` as the molecule, how does the IC50 read?
The IC50 was 13.3 µM.

Which IC50 does the source give for `CCCCNc1cc(C)nc(NCc2ccccc2)n1` here?
The IC50 was 7.8 µM.

For `COc1cccc(Cn2c(Oc3cccc(C)c3)nc3c2c(=O)n(C)c(=O)n3C)c1`, which IC50 is on record?
The IC50 was 14.3 µM.

How did the IC50 turn out when `O=C1OC(c2ccc(O)cc2)(c2ccc(O)cc2)c2ccccc21` was run?
The IC50 was 4.01 µM.

With `Cc1ccccc1Cn1nc(C)c(NC(=O)c2noc3c2CC(C(C)(C)C)CC3)c1C` (stereo unspecified) as the molecule, how does the IC50 read?
The IC50 was 9.29 µM.

For `COc1ccc2c(c1)sc1nc(-c3ccccc3)cn12`, which IC50 is on record?
The IC50 was 12.2 µM.

How did the IC50 turn out when `Oc1c(C(c2cccs2)N2CCN(c3cccc(Cl)c3)CC2)sc2ncnn12` (stereo unspecified) was run?
Its IC50 is 13.9 µM.

`CC(C)C(C(=O)NCc1ccco1)N(C(=O)CNS(=O)(=O)c1ccc(Cl)cc1)C1CCCC1` (stereo unspecified) was tested. Which IC50 did it give?
The IC50 was 24.8 µM.

For `COc1ccccc1-c1nnc(NC(=O)c2ccc(S(=O)(=O)N(C)C)cc2)o1`, which IC50 is on record?
The IC50 was 3.77 µM.

With `CCCCN1C(=O)C2ON(c3ccccc3C)C(c3ccco3)C2C1=O` (stereo unspecified) as the molecule, how does the IC50 read?
Its IC50 is 14.4 µM.

How did the IC50 turn out when `Cc1cccc(OCCn2c(NC(=O)c3ccco3)nc3ccccc32)c1` was run?
The IC50 was 11 µM.

Which IC50 does the source give for `CCCc1nc2ccccc2c(=O)n1NC(=O)c1c(O)c2ccccc2[nH]c1=O` here?
The IC50 was 5.73 µM.

How did the IC50 turn out when `CCN(c1cccc(C(F)(F)F)c1)S(=O)(=O)c1ccc2c(c1)CCN2C(=O)C1CC1` was run?
Its IC50 is 50.9 µM.

`CCOc1ccc(C(=O)N2CCN(c3cccc(C)c3C)CC2)cc1` was tested. Which IC50 did it give?
Its IC50 is 11 µM.

How did the IC50 turn out when `Cc1ccc(S(=O)(=O)Nc2cccc3ncccc23)s1` was run?
The IC50 was 1.65 µM.

For `CCc1ccc2[nH]c(=O)c(C(c3nnnn3CCOC)N3CCN(c4ccc(F)cc4)CC3)cc2c1` (stereo unspecified), which IC50 is on record?
The IC50 was 35.7 µM.

Which IC50 does the source give for `N#Cc1c(/N=C/c2ccco2)oc(-c2ccccc2)c1-c1ccccc1` here?
Its IC50 is 6.78 µM.

How did the IC50 turn out when `O=C(NC1CCCC1)c1sc(=S)n2c1[nH]c(=O)c1ccccc12` was run?
Its IC50 is 0.56 µM.

With `O=C(CSc1nnnn1C1CCCCC1)Nc1cccc(NC(=O)c2ccco2)c1` as the molecule, how does the IC50 read?
The IC50 was 15.5 µM.

With `Cc1ccc(C(=O)N2CCN(c3cccc(Cl)c3)CC2)cc1C` as the molecule, how does the IC50 read?
The IC50 was 10.4 µM.

With `CC1CCN(C(=O)c2ccc(COc3ccccc3Cl)o2)CC1` as the molecule, how does the IC50 read?
The IC50 was 11.1 µM.

How did the IC50 turn out when `Cn1c(CSc2nc3ccccc3s2)nc2ccccc21` was run?
The IC50 was 22.4 µM.

For `CC(C)COC(=O)NCCOC(=O)Nc1cccc(Cl)c1`, which IC50 is on record?
Its IC50 is 19.6 µM.

Which IC50 does the source give for `N#Cc1ccc(CSc2nnc(-c3cccs3)n2-c2ccccc2)cc1` here?
The IC50 was 15.6 µM.

For `O=S(=O)(Nc1nc2ccccc2nc1NCc1ccco1)c1ccccc1`, which IC50 is on record?
The IC50 was 8.89 µM.

Which IC50 does the source give for `CCOC(=O)c1cn(CC)c2cc(N3CCCCC3)c(F)cc2c1=O` here?
The IC50 was 3.42 µM.

Which IC50 does the source give for `Cc1nc2c(C(=O)NCc3ccc4c(c3)OCO4)c[nH]n2c(=O)c1Cc1ccccc1F` here?
The IC50 was 2.6 µM.

How did the IC50 turn out when `Brc1ccc(CSc2nnc(-c3ccccn3)n2Cc2ccco2)cc1` was run?
The IC50 was 9.85 µM.

With `NC1C2CN(c3nc4c(cc3F)c(=O)c(C(=O)O)cn4-c3ccc(F)cc3F)CC12` (stereo unspecified) as the molecule, how does the IC50 read?
Its IC50 is < 0.2 µM.

How did the IC50 turn out when `CCOC(=O)c1c(-c2cccs2)csc1NC(=O)CN1CC(C)OC(C)C1` (stereo unspecified) was run?
Its IC50 is 24.8 µM.

How did the IC50 turn out when `Cn1c(CSc2nnc(SCc3ccccc3)s2)nc2ccccc21` was run?
Its IC50 is 22.5 µM.

`COc1ccc(-c2nc(-c3cccs3)c(-c3cccs3)[nH]2)cc1O` was tested. Which IC50 did it give?
Its IC50 is 6.09 µM.

Which IC50 does the source give for `CN(C)c1ccc(/C=N/n2ncc3ccccc32)cc1` here?
The IC50 was 34.6 µM.

`CCc1c(C)nc2cc(-c3cc(OC)cc(OC)c3)nn2c1N1CCCC1` was tested. Which IC50 did it give?
Its IC50 is 25.5 µM.

With `Cc1c(NC(=O)Nc2ccc(Cl)c(Cl)c2)c(=O)n(-c2ccccc2)n1C` as the molecule, how does the IC50 read?
The IC50 was 39.6 µM.

With `CCN1C(=O)CSC1=NC1C2CC3CC(C2)CC1C3` (stereo unspecified) as the molecule, how does the IC50 read?
Its IC50 is 33.5 µM.

For `Cc1cc(C)n(-c2nc3ccccc3nc2N2CCCCCC2)n1`, which IC50 is on record?
The IC50 was 18.4 µM.

With `Cc1cccc(S(=O)(=O)Nc2nc3ccccc3nc2NCc2ccco2)c1` as the molecule, how does the IC50 read?
Its IC50 is 6.92 µM.

For `Cc1ccc(/C(O)=C2\C(=O)C(=O)N(c3cc(C)on3)C2c2cccc(Br)c2)cc1` (stereo unspecified), which IC50 is on record?
Its IC50 is 13.8 µM.

`COC(=O)c1ccc(C2c3c(n[nH]c3C)C(=O)N2c2ccc(C)cc2)cc1` (stereo unspecified) was tested. Which IC50 did it give?
The IC50 was 4.38 µM.

`CCOc1ccccc1C(=O)NC(C(=O)OCC(=O)Nc1nnc(-c2ccccc2)o1)C(C)C` (stereo unspecified) was tested. Which IC50 did it give?
Its IC50 is 7.68 µM.

For `COc1c(C)cc(Br)cc1C(=O)Nc1cccc(NC(=O)c2ccco2)c1`, which IC50 is on record?
Its IC50 is 7.48 µM.

Which IC50 does the source give for `Cc1ccc(C)c(S(=O)(=O)C(C#N)c2nc3ccccc3nc2N2CCOCC2)c1` (stereo unspecified) here?
Its IC50 is 11.6 µM.

How did the IC50 turn out when `OCCn1c(-c2ccc3c(c2)OCO3)csc1=Nc1ccccc1` was run?
The IC50 was 23.5 µM.

How did the IC50 turn out when `c1ccc(CSc2nnc(-c3ccco3)c(-c3ccco3)n2)cc1` was run?
Its IC50 is 11.1 µM.
